Reference: ChEMBL document CHEMBL1121884, “Piperazinylquinoxalines with central serotoninmimetic activity” (1981)

Columns and labels:
Assay type in all cases: functional
[1] = biological target: T1, Serotonin (5-HT) receptor (Rattus norvegicus) (UniProt P35563+P35365+P32305+P31388+Q9JJ16+P28564+P30994+Q62758+P08909+P14842+P30940+P35364+P19327+P28565); assay: (§1) Ability to elicit head twitches in rats (a serotonin mimetic response); design: concentration or dose not given beside the values
Method in brief: (§2)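 Female Sprague-Dawley rats (150-250 g), compound given ip in 1% methylcellulose vehicle, dose as base weight; quantal scoring of rats showing at least one head twitch during a 2-min observation beginning 30 min after dosing; usually six rats per dose level; vehicle controls run.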

[2] = biological target: T1, Serotonin (5-HT) receptor (Rattus norvegicus); assay: as §1; design: concentration or dose not given beside the values; method in brief: as §2; remark: listed apart in the source
[3] = biological target: Sodium-dependent serotonin transporter (Rattus norvegicus) (UniProt P31652); assay: Serotonin neuronal reuptake blocking activity was determined by the antagonism of the head twitch response induced in rats; design: concentration or dose not given beside the values
Method in brief: (§3)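 Female Sprague-Dawley rats (150-250 g) dosed ip with compound (1% methylcellulose vehicle, dose as base weight), then p-chloromethamphetamine 6.0 mg/kg ip 1 h later; head twitches observed 30 min after PCMA; scored as rats not twitching; usually six rats per dose; ED50 = dose antagonizing PCMA head twitch in 50% of animals, with 95% confidence limits.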

[4] = biological target: T1, Serotonin (5-HT) receptor (Rattus norvegicus); assay: as §1; design: concentration or dose not given beside the values; method in brief: as §2; remark: listed apart in the source
Rattus norvegicus [5] = assay: Serotonin neuronal reuptake blocking activity was determined by the antagonism of the head twitch response induced by treatment of rats with p-chloromethamphetamine (PCMA) after 4 mg/kg of ip administration; conditions: route intraperitoneal; method in brief: as §3
Rattus norvegicus [6] = assay: Serotonin neuronal reuptake blocking activity was determined by the antagonism of the head twitch response induced by treatment of rats with p-chloromethamphetamine (PCMA) after 0.4 mg/kg of ip administration; conditions: route intraperitoneal; method in brief: as §3
[7] = biological target: Sodium-dependent serotonin transporter (Rattus norvegicus) (UniProt P31652); assay: (§4) Serotonin neuronal reuptake blocking activity was determined by the antagonism of the head twitch response induced by treatment of rats; design: concentration or dose not given beside the values; method in brief: as §3
Rattus norvegicus [8] = assay: Serotonin neuronal reuptake blocking activity was determined by the antagonism of the head twitch response induced in rats with p-chloromethamphetamine (PCMA) after 40 mg/kg of ip administration; 2/4; conditions: route intraperitoneal; method in brief: as §3
[9] = biological target: Sodium-dependent serotonin transporter (Rattus norvegicus) (UniProt P31652); assay: as §4; design: concentration or dose not given beside the values; method in brief: as §3; remark: listed apart in the source
Rattus norvegicus [10] = assay: Ability to elicit head twitches in rats a response characteristic of a serotonin mimetic action in the central nervous system after 40 mg/kg of ip administration; 0/12; conditions: route intraperitoneal; method in brief: as §2
Rattus norvegicus [11] = assay: Ability to elicit head twitches in rats a response characteristic of a serotonin mimetic action in the central nervous system was measured after 0.4 mg/kg of ip administration; 0/12; conditions: route intraperitoneal; method in brief: as §2
Rattus norvegicus [12] = assay: Ability to elicit head twitches in rats a response characteristic of a serotonin mimetic action in the central nervous system was measured after 4 mg/kg of ip administration; 4/12; conditions: route intraperitoneal; method in brief: as §2
Rattus norvegicus [13] = assay: Serotonin neuronal reuptake blocking activity was determined by the antagonism of the head twitch response induced in rats with p-chloromethamphetamine (PCMA) after 40 mg/kg of ip administration; 8/12; conditions: route intraperitoneal; method in brief: as §3
Rattus norvegicus [14] = assay: Serotonin neuronal reuptake blocking activity was determined by the antagonism of the head twitch response induced by treatment of rats with p-chloromethamphetamine (PCMA) after 0.4 mg/kg of ip administration; 1/12; conditions: route intraperitoneal; method in brief: as §3
Rattus norvegicus [15] = assay: Serotonin neuronal reuptake blocking activity was determined by the antagonism of the head twitch response induced by treatment of rats with p-chloromethamphetamine (PCMA) after 4 mg/kg of ip administration; 2/12; conditions: route intraperitoneal; method in brief: as §3
Rattus norvegicus [16] = assay: Ability to elicit head twitches in rats a response characteristic of a serotonin mimetic action in the central nervous system after 40 mg/kg of ip administration; 3/10; conditions: route intraperitoneal
Rattus norvegicus [17] = assay: Ability to elicit head twitches in rats a response characteristic of a serotonin mimetic action in the central nervous system was measured after 0.4 mg/kg of ip administration; 0/10; conditions: route intraperitoneal
Rattus norvegicus [18] = assay: Serotonin neuronal reuptake blocking activity was determined by the antagonism of the head twitch response induced by treatment of rats with p-chloromethamphetamine (PCMA) after 0.4 mg/kg of ip administration; 6/10; conditions: route intraperitoneal
Method in brief: (§5)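 Female Sprague-Dawley rats (150-250 g) dosed ip with compound in 1% methylcellulose vehicle. p-Chloromethamphetamine 6.0 mg/kg ip was given 1 h later, and head movements were observed 30 min after that. Scored as number of rats not showing head twitches. Six rats per dose unless otherwise noted. Doses expressed as base weight.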

Rattus norvegicus [19] = assay: Serotonin neuronal reuptake blocking activity was determined by the antagonism of the head twitch response induced in rats with p-chloromethamphetamine (PCMA) after 40 mg/kg of ip administration;9/10; conditions: route intraperitoneal; method in brief: as §5
Rattus norvegicus [20] = assay: Ability to elicit head twitches in rats a response characteristic of a serotonin mimetic action in the central nervous system was measured after 4 mg/kg of ip administration; 2/10; conditions: route intraperitoneal
Rattus norvegicus [21] = assay: Serotonin neuronal reuptake blocking activity was determined by the antagonism of the head twitch response induced by treatment of rats with p-chloromethamphetamine (PCMA) after 4 mg/kg of ip administration; 7/10; conditions: route intraperitoneal; method in brief: as §5

Chain of Sodium-dependent serotonin transporter (Rattus norvegicus) (P31652 whole entry): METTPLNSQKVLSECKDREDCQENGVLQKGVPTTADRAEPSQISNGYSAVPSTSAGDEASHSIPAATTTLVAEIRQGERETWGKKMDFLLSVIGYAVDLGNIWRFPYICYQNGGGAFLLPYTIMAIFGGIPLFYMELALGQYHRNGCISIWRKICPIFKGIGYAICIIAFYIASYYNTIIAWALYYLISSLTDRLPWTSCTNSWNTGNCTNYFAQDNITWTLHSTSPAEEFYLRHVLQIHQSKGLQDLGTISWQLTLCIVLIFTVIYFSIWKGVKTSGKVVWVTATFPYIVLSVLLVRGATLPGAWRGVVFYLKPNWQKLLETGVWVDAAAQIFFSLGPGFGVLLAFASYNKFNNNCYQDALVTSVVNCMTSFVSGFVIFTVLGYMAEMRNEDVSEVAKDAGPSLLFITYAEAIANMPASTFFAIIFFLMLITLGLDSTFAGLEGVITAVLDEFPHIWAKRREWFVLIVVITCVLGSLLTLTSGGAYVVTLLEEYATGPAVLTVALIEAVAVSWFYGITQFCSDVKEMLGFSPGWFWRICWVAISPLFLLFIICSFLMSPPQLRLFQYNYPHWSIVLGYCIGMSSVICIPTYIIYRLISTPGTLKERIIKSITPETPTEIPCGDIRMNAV

## Nc1ccc2nc(N3CCNCC3)cnc2c1
[1]
  Activity: 1
[2]
  Activity: 0
[3]
  PCMA antagonism: 3
[4]
  Activity: 2
Rattus norvegicus [5]
  PCMA antagonism: 4
Rattus norvegicus [6]
  PCMA antagonism: 2

## Cl.Clc1cccc2nc(N3CCNCC3)cnc12
[7]
  PCMA antagonism: 0
Rattus norvegicus [8]
  PCMA antagonism: 2
[1]
  Activity: 0
[9]
  PCMA antagonism: 0
[2]
  Activity: 0
[4]
  Activity: 2

## Cc1ccc2nc(N3CCNCC3)cnc2c1.Cl
Rattus norvegicus [10]
  Activity: 0
Rattus norvegicus [11]
  Activity: 0
Rattus norvegicus [12]
  Activity: 4
Rattus norvegicus [13]
  PCMA antagonism: 8
Rattus norvegicus [14]
  PCMA antagonism: 1
Rattus norvegicus [15]
  PCMA antagonism: 2

## Cl.FC(F)(F)c1ccc2nc(N3CCNCC3)cnc2c1
Rattus norvegicus [16]
  Activity: 3
Rattus norvegicus [17]
  Activity: 0
Rattus norvegicus [18]
  PCMA antagonism: 6
Rattus norvegicus [19]
  PCMA antagonism: 9
Rattus norvegicus [20]
  Activity: 2
Rattus norvegicus [21]
  PCMA antagonism: 7
